Measured values reported in ChEMBL document CHEMBL4330109, “Parallel synthesis of a bis-triazoles library as psammaplin A analogues: A new wave of antibiofilm compounds?” (Bioorg Med Chem Lett, 2019).

Key:
Pseudoalteromonas ulvae [1] = test: Anti-biofilm activity against Pseudoalteromonas ulvae TC14 assessed as inhibition of bacterial adhesion incubated for 15 hrs at 20 degC by Syto 61 dye based fluorescence assay; type: functional, organism-based
In short: (§1)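 Biofilm formation (adhesion) of the marine strains was measured with the Syto 61 fluorophore, using a method adapted from Leroy et al. Compounds were first screened at 200 µM, and the value is % adhesion at that concentration. EC50 values were derived from the same assay.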

Paracoccus sp. [2] = test: Anti-biofilm activity against Paracoccus sp. 4M6 assessed as bacterial adhesion at 200 uM incubated for 15 hrs at 20 degC by Syto 61 dye based fluorimetric assay relative to control; type: functional; in short: as §1
[3] = system: Pseudoalteromonas lipolytica; test: Anti-biofilm activity against Pseudoalteromonas lipolytica TC8 assessed as bacterial adhesion at 200 uM incubated for 15 hrs at 20 degC by Syto 61 dye based fluorimetric assay relative to control; type: functional; in short: as §1
Paracoccus sp. [4] = test: Anti-biofilm activity against Paracoccus sp. 4M6 assessed as inhibition of bacterial adhesion incubated for 15 hrs at 20 degC by Syto 61 dye based fluorimetric assay; type: functional, organism-based; in short: as §1
[5] = system: Pseudoalteromonas lipolytica; test: Anti-biofilm activity against Pseudoalteromonas lipolytica TC8 assessed as inhibition of bacterial adhesion incubated for 15 hrs at 20 degC by Syto 61 dye based fluorimetric assay; type: functional, organism-based; in short: as §1
Pseudoalteromonas ulvae [6] = test: Anti-biofilm activity against Pseudoalteromonas ulvae TC14 assessed as bacterial adhesion at 200 uM incubated for 15 hrs at 20 degC by Syto 61 dye based fluorescence assay relative to control; type: functional; in short: as §1
[7] = system: Pseudoalteromonas lipolytica; test: Growth inhibition of Pseudoalteromonas lipolytica TC8 at 5 uM measured every hr for 6 hrs by turbidimetric method; type: organism-based; conditions: in vivo
In short: (§2)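 Bacterial growth of TC14, TC8 and 4M6 was followed with test compounds at 100 µM. Ampicillin at 5 µM served as the reference antibiotic.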

Paracoccus sp. [8] = test: Effect on cell viability of Paracoccus sp. 4M6 at 5 uM measured after 6 hrs by resazurin dye based fluorescence assay; type: organism-based
In short: (§3)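 Viability was scored with resazurin, following the same protocol as the Syto 61 antiadhesion assay. Compounds were tested at 5, 10, 20, 50, 100 and 200 µM on each strain, and the 5 and 100 µM points are the ones reported.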

Pseudoalteromonas ulvae [9] = test: Growth inhibition of Pseudoalteromonas ulvae TC14 at 5 uM measured every hr for 6 hrs by turbidimetric method; type: organism-based; conditions: in vivo; in short: as §2
[10] = system: Pseudoalteromonas lipolytica; test: Effect on cell viability of Pseudoalteromonas lipolytica TC8 at 5 uM measured after 6 hrs by resazurin dye based fluorescence assay; type: organism-based; in short: as §3
Paracoccus sp. [11] = test: Growth inhibition of Paracoccus sp. 4M6 at 5 uM measured every hr for 6 hrs by turbidimetric method; type: organism-based; conditions: in vivo; in short: as §2
Pseudoalteromonas ulvae [12] = test: Effect on cell viability of Pseudoalteromonas ulvae TC14 at 5 uM measured after 6 hrs by resazurin dye based fluorescence assay; type: organism-based; in short: as §3
Pseudoalteromonas ulvae [13] = test: Effect on cell viability of Pseudoalteromonas ulvae TC14 at 100 uM measured after 6 hrs by resazurin dye based fluorescence assay; type: organism-based; in short: as §3
[14] = system: Pseudoalteromonas lipolytica; test: Effect on cell viability of Pseudoalteromonas lipolytica TC8 at 100 uM measured after 6 hrs by resazurin dye based fluorescence assay; type: organism-based; in short: as §3
Paracoccus sp. [15] = test: Effect on cell viability of Paracoccus sp. 4M6 at 100 uM measured after 6 hrs by resazurin dye based fluorescence assay; type: organism-based; in short: as §3
[16] = system: Pseudoalteromonas lipolytica; test: Growth inhibition of Pseudoalteromonas lipolytica TC8 at 100 uM measured every hr for 6 hrs by turbidimetric method; type: organism-based; conditions: in vivo; in short: as §2
Pseudoalteromonas ulvae [17] = test: Growth inhibition of Pseudoalteromonas ulvae TC14 at 100 uM measured every hr for 6 hrs by turbidimetric method; type: organism-based; conditions: in vivo; in short: as §2
Paracoccus sp. [18] = test: Growth inhibition of Paracoccus sp. 4M6 at 100 uM measured every hr for 6 hrs by turbidimetric method; type: organism-based; conditions: in vivo; in short: as §2
[19] = Pseudoalteromonas ulvae, TC14, 15 h
[20] = Paracoccus sp. (in: a-proteobacteria), 4M6, 15 h
[21] = Pseudoalteromonas lipolytica, TC8, 15 h

| EC50 (Pseudoalteromonas ulvae [1]; [19]) | EC50 (Paracoccus sp. [4]; [20]) | EC50 [5, 21] | Compound | Activity (Paracoccus sp. [2]) | Activity [3] | Activity (Pseudoalteromonas ulvae [6]) | also measured |
| --- | --- | --- | --- | --- | --- | --- | --- |
| > 200 µM | > 200 µM | > 200 µM | CN(C)CCOc1ccc(CCn2cc(CCCCc3cn(CCc4ccc(OCCN(C)C)c(Br)c4)nn3)nn2)cc1Br | 57.4% | 58.5% | – | – |
| – | > 200 µM | > 200 µM | CN(C)CCCOc1ccc(CCn2cc(COCc3cn(CCc4ccc(OCCCN(C)C)c(Br)c4)nn3)nn2)cc1Br | 53.7% | – | – | – |
| > 200 µM | > 200 µM | > 200 µM | Oc1ccc(CCn2cc(-c3cccc(-c4cn(CCc5ccc(O)c(Br)c5)nn4)c3)nn2)cc1Br | 61.5% | 66.5% | 56.8% | – |
| – | – | – | CC1(C)S[C@@H]2[C@H](NC(=O)[C@H](N)c3ccccc3)C(=O)N2[C@H]1C(=O)O [AMPICILLIN] | – | – | – | growth inhibition (GI) [7]: Toxic; Activity (Paracoccus sp. [8]): Toxic; growth inhibition (GI) (Pseudoalteromonas ulvae [9]): Toxic; Activity [10]: Toxic; growth inhibition (GI) (Paracoccus sp. [11]): Toxic; Activity (Pseudoalteromonas ulvae [12]): Toxic |
| – | 198 µM | – | Oc1ccc(CCn2cc(COCc3cn(CCc4ccc(O)c(Br)c4)nn3)nn2)cc1Br | 47.8% | 50.3% | 40.3% | – |
| > 200 µM | > 200 µM | > 200 µM | COc1ccc(CCn2cc(CCCc3cn(CCc4ccc(OC)c(Br)c4)nn3)nn2)cc1Br | 49.2% | 50% | – | – |
| > 200 µM | > 200 µM | > 200 µM | Oc1ccc(CCn2cc(CCCc3cn(CCc4ccc(O)c(Br)c4)nn3)nn2)cc1Br | 83.4% | 63.5% | 53.1% | – |
| > 200 µM | > 200 µM | > 200 µM | CN(C)CCCOc1ccc(CCn2cc(CCCCc3cn(CCc4ccc(OCCCN(C)C)c(Br)c4)nn3)nn2)cc1Br | 80.7% | 89.2% | 66.5% | – |
| 59.9 µM | 88.3 µM | 80.3 µM | Oc1ccc(CCn2cc(CNCc3cn(CCc4ccc(O)c(Br)c4)nn3)nn2)cc1Br | 27.9% | – | – | – |
| > 200 µM | > 200 µM | > 200 µM | Oc1ccc(CCn2cc(CCCCc3cn(CCc4ccc(O)c(Br)c4)nn3)nn2)cc1Br | 52.4% | – | – | – |
| – | – | – | tributyltin-oxide | – | – | – | EC50 (Pseudoalteromonas ulvae [1]): 0.7 µM; EC50 (Paracoccus sp. [4]): 4 µM; EC50 [5]: 7 µM |
| – | 164 µM | – | COc1ccc(CCn2cc(COCc3cn(CCc4ccc(OC)c(Br)c4)nn3)nn2)cc1Br | 44.9% | 42.8% | 38.5% | – |
| > 200 µM | > 200 µM | > 200 µM | COc1ccc(CCn2cc(-c3cccc(-c4cn(CCc5ccc(OC)c(Br)c5)nn4)c3)nn2)cc1Br | 76.2% | 101.1% | 74.1% | – |
| 0.4 µM | 3.5 µM | 15 µM | CN(C)CCCOc1ccc(CCn2cc(-c3ccc(-c4cn(CCc5ccc(OCCCN(C)C)c(Br)c5)nn4)cc3)nn2)cc1Br | 5.1% | 5.3% | 0.6% | Activity (Pseudoalteromonas ulvae [13]): Toxic; Activity [14]: Toxic; Activity (Paracoccus sp. [15]): Toxic; Activity (Paracoccus sp. [8]): Non-Toxic; growth inhibition (GI) [16]: Toxic; growth inhibition (GI) (Pseudoalteromonas ulvae [17]): Toxic; growth inhibition (GI) (Paracoccus sp. [18]): Toxic; Activity [10]: Non-Toxic; Activity (Pseudoalteromonas ulvae [12]): Non-Toxic |
| > 200 µM | > 200 µM | > 200 µM | CN(C)CCOc1ccc(CCn2cc(CCCCCCc3cn(CCc4ccc(OCCN(C)C)c(Br)c4)nn3)nn2)cc1Br | 59.5% | 54.4% | – | – |
| > 200 µM | > 200 µM | > 200 µM | Oc1ccc(CCn2cc(CCCCCCc3cn(CCc4ccc(O)c(Br)c4)nn3)nn2)cc1Br | 78.1% | 75% | 61.7% | – |
| – | > 200 µM | – | CN(C)CCOc1ccc(CCn2cc(CNCc3cn(CCc4ccc(OCCN(C)C)c(Br)c4)nn3)nn2)cc1Br | 51.8% | – | 40.9% | – |
| > 200 µM | > 200 µM | > 200 µM | COc1ccc(CCn2cc(CCCCCCc3cn(CCc4ccc(OC)c(Br)c4)nn3)nn2)cc1Br | 69.2% | 78.3% | 62.7% | – |
| > 200 µM | > 200 µM | > 200 µM | CN(C)CCOc1ccc(CCn2cc(CCCc3cn(CCc4ccc(OCCN(C)C)c(Br)c4)nn3)nn2)cc1Br | 51.5% | 57% | – | – |
| > 200 µM | > 200 µM | > 200 µM | COc1ccc(CCn2cc(CCCCc3cn(CCc4ccc(OC)c(Br)c4)nn3)nn2)cc1Br | 50.9% | – | – | – |
| > 200 µM | > 200 µM | > 200 µM | CN(C)CCCOc1ccc(CCn2cc(-c3cccc(-c4cn(CCc5ccc(OCCCN(C)C)c(Br)c5)nn4)c3)nn2)cc1Br | 78.1% | 71.6% | 65.3% | – |
| 0.9 µM | 5.1 µM | 5.1 µM | CN(C)CCOc1ccc(CCn2cc(-c3ccc(-c4cn(CCc5ccc(OCCN(C)C)c(Br)c5)nn4)cc3)nn2)cc1Br | 10.1% | 14.6% | 0% | Activity (Pseudoalteromonas ulvae [13]): Toxic; Activity [14]: Toxic; Activity (Paracoccus sp. [15]): Toxic; Activity (Paracoccus sp. [8]): Non-Toxic; growth inhibition (GI) [16]: Toxic; growth inhibition (GI) (Pseudoalteromonas ulvae [17]): Toxic; growth inhibition (GI) (Paracoccus sp. [18]): Toxic; Activity [10]: Non-Toxic; Activity (Pseudoalteromonas ulvae [12]): Non-Toxic |
| – | 194 µM | – | COc1ccc(CCn2cc(CNCc3cn(CCc4ccc(OC)c(Br)c4)nn3)nn2)cc1Br | 46.3% | – | – | – |
| 40.9 µM | 59.9 µM | > 200 µM | Oc1ccc(CCn2cc(-c3ccc(-c4cn(CCc5ccc(O)c(Br)c5)nn4)cc3)nn2)cc1Br | 31.8% | – | 31.1% | – |
| > 200 µM | > 200 µM | > 200 µM | CN(C)CCCOc1ccc(CCn2cc(CCCc3cn(CCc4ccc(OCCCN(C)C)c(Br)c4)nn3)nn2)cc1Br | 77.2% | – | – | – |
| > 200 µM | > 200 µM | – | CN(C)CCCOc1ccc(CCn2cc(CNCc3cn(CCc4ccc(OCCCN(C)C)c(Br)c4)nn3)nn2)cc1Br | 56.3% | – | 45% | – |
| > 200 µM | > 200 µM | > 200 µM | CN(C)CCOc1ccc(CCn2cc(-c3cccc(-c4cn(CCc5ccc(OCCN(C)C)c(Br)c5)nn4)c3)nn2)cc1Br | 66.9% | 65.1% | 62.2% | – |
| 91.8 µM | 146 µM | – | CN(C)CCOc1ccc(CCn2cc(COCc3cn(CCc4ccc(OCCN(C)C)c(Br)c4)nn3)nn2)cc1Br | 40.4% | – | – | – |
| > 200 µM | > 200 µM | > 200 µM | CN(C)CCCOc1ccc(CCn2cc(CCCCCCc3cn(CCc4ccc(OCCCN(C)C)c(Br)c4)nn3)nn2)cc1Br | 84.7% | 72.3% | 71% | – |
